Experiments:
Type in all cases: cell-based
human neutrophils = assay: Ca2+ mobilization assay in human neutrophils; conditions: for Ca2+ flux human neutrophils efficacy: % of the response induced by 5 nM fMLF; for EC50: Homo sapiens, Neutrophil, read-out: Ca2+ flux human neutrophils EC50
Procedure, shortened: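 Neutrophils from healthy donors were purified by dextran sedimentation, Histopaque 1077 gradient and hypotonic red-cell lysis (>95% pure, >98% viable). After Fluo-4 AM loading (1.25 μg/mL final, 30 min, 37 °C, dark), cells were seeded at 2 × 10^5/well in HBSS with Ca2+/Mg2+. Fluorescence (485/538 nm) was tracked every 5 s for 240 s at room temperature. Maximum change over baseline was normalised, and EC50 came from a 5-6-point nonlinear fit.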

FPR1 = target: T1, FPR1 (Homo sapiens, UniProt P21462); assay: Ca2+ mobilization assay in FPR1-HL60 cells; conditions: for Ca2+ flux FPR1-HL60 efficacy: % of the response induced by 5 nM fMLF; for Emax: read-out: Ca2+ flux FPR1-HL60 efficacy
T1 sequence (P21462 1-350): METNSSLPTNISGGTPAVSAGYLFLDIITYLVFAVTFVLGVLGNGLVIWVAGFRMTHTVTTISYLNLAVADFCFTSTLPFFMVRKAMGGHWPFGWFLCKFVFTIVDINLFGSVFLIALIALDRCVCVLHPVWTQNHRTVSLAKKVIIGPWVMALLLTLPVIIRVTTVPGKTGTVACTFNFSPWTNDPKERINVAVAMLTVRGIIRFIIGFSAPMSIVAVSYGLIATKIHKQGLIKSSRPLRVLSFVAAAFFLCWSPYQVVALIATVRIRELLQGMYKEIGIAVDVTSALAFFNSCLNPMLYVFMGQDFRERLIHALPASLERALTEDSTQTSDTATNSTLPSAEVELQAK
Procedure, shortened: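 FPR1-transfected HL60 cells were grown in RPMI 1640 with 10% heat-inactivated FCS, 10 mM HEPES and G418 (1 mg/mL). Cells were loaded with Fluo-4 AM (1.25 μg/mL final) for 30 min at 37 °C in the dark, then washed and seeded in HBSS+ at 2 × 10^5 cells/well. Fluorescence (485/538 nm) was read every 5 s for 240 s at room temperature after compound addition. Peak rise over baseline was set against 5 nM fMLF (100%). EC50 came from nonlinear regression of 5-6-point curves, mean of three independent experiments. No activity meant no response within 2 min (limits: efficacy >20%, EC50 <50 μM).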

FPR2 = target: T2, FPR2 (Homo sapiens, UniProt P25090); assay: Ca2+ mobilization assay in FPR2-HL60 cells; conditions: for Ca2+ flux FPR2-HL60 efficacy: % of the response induced by 5 nM WKYMVm; for Emax: read-out: Ca2+ flux FPR2-HL60 efficacy
T2 sequence (P25090 1-351): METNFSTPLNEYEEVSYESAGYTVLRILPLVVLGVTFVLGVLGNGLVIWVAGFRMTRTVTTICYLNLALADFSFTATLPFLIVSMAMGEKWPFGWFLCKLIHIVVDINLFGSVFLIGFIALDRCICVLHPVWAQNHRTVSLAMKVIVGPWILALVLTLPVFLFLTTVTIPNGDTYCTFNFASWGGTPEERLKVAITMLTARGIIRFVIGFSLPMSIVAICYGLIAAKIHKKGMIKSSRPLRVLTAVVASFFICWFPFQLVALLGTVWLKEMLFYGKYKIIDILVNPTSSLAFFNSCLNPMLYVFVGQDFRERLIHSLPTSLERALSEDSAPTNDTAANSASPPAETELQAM
Procedure, shortened: (§1)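 FPR2- or FPR3-transfected HL60 cells were grown in RPMI 1640 with 10% heat-inactivated FCS and G418 1 mg/mL. Cells were loaded with Fluo-4 AM (1.25 μg/mL final) for 30 min at 37 °C in the dark, washed, and seeded at 2 × 10^5 cells/well in HBSS+. Fluorescence (ex 485/em 538 nm) was read every 5 s for 240 s at room temperature. Peak rise over baseline was normalised to the reference agonist. EC50 came from 5-6-point nonlinear regression over three independent experiments.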

FPR3 = target: T3, FPR3 (Homo sapiens, UniProt P25089); assay: Ca2+ mobilization assay in FPR3-HL60 cells; conditions: for Ca2+ flux FPR3-HL60 efficacy: % of the response induced by 10 nM WKYMVm; for Emax: read-out: Ca2+ flux FPR3-HL60 efficacy
T3 sequence (P25089 1-353): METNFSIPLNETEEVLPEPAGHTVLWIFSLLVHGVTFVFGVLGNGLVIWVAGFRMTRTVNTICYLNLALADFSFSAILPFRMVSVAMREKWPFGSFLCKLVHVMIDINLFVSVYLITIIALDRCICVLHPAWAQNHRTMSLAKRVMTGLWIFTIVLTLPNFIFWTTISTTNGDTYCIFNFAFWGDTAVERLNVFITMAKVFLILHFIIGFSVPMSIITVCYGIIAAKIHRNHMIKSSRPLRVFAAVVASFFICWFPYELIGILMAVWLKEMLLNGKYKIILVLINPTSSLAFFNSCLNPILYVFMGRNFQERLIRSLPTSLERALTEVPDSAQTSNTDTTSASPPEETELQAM
Procedure, shortened: as §1

mouse Fpr1 = target: T4, mouse Fpr1 (Mus musculus, UniProt P33766); assay: Ca2+ mobilization assay in mFpr1-RBL cells; conditions: for Ca2+ flux mFpr1-RBL efficacy: % of the response induced by 10 nM WKYMVm; for Ca2+ flux mFpr1-RBL EC50: RBL cells transfected with mouse Fpr1, N.A. = no activity
T4 sequence (P33766 1-364): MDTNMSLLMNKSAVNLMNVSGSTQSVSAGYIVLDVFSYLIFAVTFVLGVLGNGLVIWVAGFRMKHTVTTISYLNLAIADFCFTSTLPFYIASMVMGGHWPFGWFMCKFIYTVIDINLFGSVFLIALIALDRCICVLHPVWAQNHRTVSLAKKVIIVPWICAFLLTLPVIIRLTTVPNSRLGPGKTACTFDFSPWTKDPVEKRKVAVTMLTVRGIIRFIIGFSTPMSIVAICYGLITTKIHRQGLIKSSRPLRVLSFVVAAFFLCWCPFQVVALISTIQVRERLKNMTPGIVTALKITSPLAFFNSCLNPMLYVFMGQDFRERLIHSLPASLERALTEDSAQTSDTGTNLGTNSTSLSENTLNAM
Procedure, shortened: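 RBL-2H3 rat basophilic leukemia cells transfected with mouse Fpr1 were kept in DMEM with 20% FBS and G418 250 μg/ml. Cells were dye-loaded with Fluo-4 AM (1.25 μg/mL final) for 30 min at 37 °C and plated at 2 × 10^5/well in HBSS+. Fluorescence (485/538 nm) was followed every 5 s for 240 s at room temperature. Peak over baseline was normalised, and EC50 was taken by 5-6-point nonlinear regression, averaged from three independent experiments.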

mouse neutrophils = assay: Ca2+ mobilization assay in mouse neutrophils; conditions: for Ca2+ flux mouse neutrophils efficacy: % of the response induced by 10 nM WKYMVm; for Ca2+ flux mouse neutrophils EC50: N.A. = no activity (no response during first 2 min)
Procedure, shortened: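 Bone marrow was flushed from BALB/c mouse tibias and femurs and separated on a Percoll gradient (45/50/55/62/81%, 1600g, 30 min, 10 °C). Red cells were removed over Histopaque 1119. Neutrophils were loaded with Fluo-4 AM (1.25 μg/mL final) for 30 min at 37 °C, seeded in HBSS+ at 2 × 10^5 cells/well, and read at 485/538 nm every 5 s for 240 s at room temperature. Responses were normalized to 10 nM WKYMVm. EC50 came from nonlinear regression of 5-6-point curves, three experiments.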

mouse Fpr2 = target: T5, mouse Fpr2 (Mus musculus, UniProt O88536); assay: Ca2+ mobilization assay in mFpr2-RBL cells; conditions: for Ca2+ flux mFpr2-RBL efficacy: % of the response induced by 10 nM WKYMVm; for Ca2+ flux mFpr2-RBL EC50: RBL cells transfected with mouse Fpr2, N.A. = no activity
T5 sequence (O88536 1-351): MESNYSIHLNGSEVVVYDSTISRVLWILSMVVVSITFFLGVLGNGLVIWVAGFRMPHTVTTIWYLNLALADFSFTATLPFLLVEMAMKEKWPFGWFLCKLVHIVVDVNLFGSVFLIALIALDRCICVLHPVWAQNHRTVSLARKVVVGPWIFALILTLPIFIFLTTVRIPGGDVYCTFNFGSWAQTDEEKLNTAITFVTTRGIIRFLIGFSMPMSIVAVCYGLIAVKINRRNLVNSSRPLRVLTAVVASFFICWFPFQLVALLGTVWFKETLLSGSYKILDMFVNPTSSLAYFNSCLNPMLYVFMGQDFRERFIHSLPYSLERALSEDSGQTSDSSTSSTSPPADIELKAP
Procedure, shortened: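 RBL-2H3 cells stably expressing mouse Fpr2 were grown in DMEM with 20% FBS, 10 mM HEPES and G418 (250 μg/ml). Fluo-4 AM (1.25 μg/mL final) was loaded for 30 min at 37 °C in the dark. Cells were seeded in HBSS+ at 2 × 10^5 cells/well, and fluorescence (485/538 nm) was read every 5 s for 240 s at room temperature. Peak rise was normalized to 10 nM WKYMVm (100%). EC50 came from nonlinear regression of 5-6-point curves over three independent experiments.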

SMILES	Ca2+ flux human neutrophils efficacy (human neutrophils)	Ca2+ flux FPR1-HL60 efficacy (FPR1)	Ca2+ flux FPR2-HL60 efficacy (FPR2)	Ca2+ flux FPR3-HL60 efficacy (FPR3)	Ca2+ flux mFpr1-RBL efficacy (mouse Fpr1)	EC50 (human neutrophils)	Emax (FPR1)	Ca2+ flux mouse neutrophils efficacy (mouse neutrophils)	EC50 (mouse Fpr2)	Ca2+ flux mFpr2-RBL efficacy (mouse Fpr2)	Emax (FPR2)	EC50 (FPR3)	Emax (FPR3)	Ca2+ flux mouse neutrophils EC50 (mouse neutrophils)	Ca2+ flux mFpr1-RBL EC50 (mouse Fpr1)	Ca2+ flux mFpr2-RBL EC50 (mouse Fpr2)
CC1=NN(CC(=O)Nc2ccc(Br)cc2)C(=O)CC1C (racemic) [(±)-6a, (±)N-(4-Bromophenyl)-2-[3,4-dimethyl-6-oxo-5,6-dihydropyridazin-1(4H)-yl]acetamide]	115%	60%	120%	150%	70%											
COc1cccc(Cc2c(-c3ccccc3)c(C)nn(CC(=O)Nc3ccc(Br)cc3)c2=O)c1 [4f, N-(4-Bromophenyl)-2-[5-(3-methoxybenzyl)-3-methyl-6-oxo-4-phenylpyridazin-1(6H)-yl]acetamide]						5400 ± 260 nM	160%	95%	28800 ± 5200 nM	180%						
COc1cccc(Cc2c(C)c(C)nn(CC(=O)Nc3ccc(Br)cc3)c2=O)c1 [4a, N-(4-Bromophenyl)-2-[5-(3-methoxybenzyl)-3,4-dimethyl-6-oxopyridazin-1(6H)-yl]acetamide]						6 ± 2 nM	85%				80%	40 ± 11 nM	165%	complete inactivity	complete inactivity	complete inactivity
COc1ccc(Cc2c(C)c(C)nn(CC(=O)Nc3ccc(Br)cc3)c2=O)cc1 [4b, N-(4-Bromophenyl)-2-[5-(4-methoxybenzyl)-3,4-dimethyl-6-oxopyridazin-1(6H)-yl]acetamide]						270 ± 25 nM	60%				95%	130 ± 32 nM	100%	complete inactivity	complete inactivity	complete inactivity
CC1=NN(CC(=O)Nc2ccc(Br)cc2)C(=O)CC1c1ccccc1 (racemic) [(±)-6b, (±)N-(4-Bromophenyl)-2-[3-methyl-6-oxo-4-phenyl-5,6-dihydropyridazin-1(4H)-yl]acetamide]	75%	90%	110%	120%	60%			160%		220%						
